The source made the active and inactive calls. No cut-off for these calls is given here.
Legend:
Spinacia oleracea [1] = experiment: Effect on uncoupled photosystem 2 in spinach chloroplast assessed as inhibition of electron transport rate of water to 2,6-dicholorophenol indophenol at 300 uM relative to control; parameters: scale not given: the % may be the effect or the level left
Method in brief: (§1)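 Uncoupled PSII water→DCPIP followed as DCPIP-supported O₂ evolution, measured polarographically. Basal medium used 300 μM K₃[Fe(CN)₆] in place of MV, with 1 μM DBMIB, 50 μM DCPIP and 6 mM NH₄Cl. Run at 20 °C; % of control; average of three replicates.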

Spinacia oleracea [2] = experiment: Effect on uncoupled photosystem 1 in spinach chloroplast assessed as inhibition of electron transport rate of tetramethyl-p-benzohydroquinone to methyl viologen at 300 uM relative to control; parameters: scale not given: the % may be the effect or the level left
Method in brief: (§2)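 Uncoupled PSI flow TMQH₂→MV monitored polarographically at 20 °C in 3 mL basal electron medium. Additions were 100 μM TMQH₂/300 μM ascorbate, 10 μM DCMU and 6 mM NH₄Cl. Blank with chloroplasts alone; values as % of control; average of three replicates.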

Spinacia oleracea [3] = experiment: Effect on uncoupled photosystem 1 in spinach chloroplast assessed as inhibition of electron transport rate of 2,6-dichlorophenol indophenol to methyl viologen at 50 uM relative to control; parameters: scale not given: the % may be the effect or the level left
Method in brief: (§3)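 Uncoupled PSI flow measured polarographically in 3 mL basal uncoupled medium. Donor was 100 μM DCPIP reduced by 300 μM sodium ascorbate, with 10 μM DCMU to block PSII, 6 mM NH₄Cl and 0.05 mM MV as acceptor. Run at 20 °C; % of control; average of three replicates.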

Spinacia oleracea [4] = experiment: Effect on uncoupled photosystem 1 in spinach chloroplast assessed as inhibition of electron transport rate of tetramethyl-p-benzohydroquinone to methyl viologen at 50 uM relative to control; parameters: scale not given: the % may be the effect or the level left; method in brief: as §2
Spinacia oleracea [5] = experiment: Effect on ATP synthesis in spinach leaves chloroplast assessed as blockade of uncoupled electron transport at 50 uM; assay type: functional
Method in brief: (§4)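 Uncoupled electron transport measured in basal medium with 6 mM NH₄Cl as uncoupler. Actinic light came from a projector lamp through a 5 cm 1% CuSO₄ filter for 2 min. Chloroplasts at 20 μg Chl/mL, 20 °C, blank with chloroplasts alone. Activity given as % of control.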

Spinacia oleracea [6] = experiment: Inhibition of H+ATPase activity in spinach thylakoid membranes at 300 uM; assay type: cell membranes
Method in brief: (§5)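 Thylakoid membrane-bound Mg²⁺-ATPase measured during ATP hydrolysis. Released inorganic phosphate determined colorimetrically.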

Spinacia oleracea [7] = experiment: Effect on ATP synthesis in spinach leaves chloroplast assessed as blockade of basal electron transport at 50 uM; assay type: functional
Method in brief: (§6)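 Spinach chloroplasts at 20 μg chlorophyll/mL, illuminated 1 min in basal electron transport medium (3 mL) with 0.05 mM MV as electron acceptor. Run at 20 °C with a chloroplast-only blank. Rates are in μequiv e⁻ h⁻¹ mg⁻¹ Chl; 100% is the control activity.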

Spinacia oleracea [8] = experiment: Effect on uncoupled photosystem 1 in spinach chloroplast assessed as inhibition of electron transport rate of tetramethyl-p-benzohydroquinone to methyl viologen at 100 uM relative to control; parameters: scale not given: the % may be the effect or the level left; method in brief: as §2
Spinacia oleracea [9] = experiment: Effect on uncoupled photosystem 2 in spinach chloroplast assessed as inhibition of electron transport rate of water to sodium silicomolybdate at 300 uM relative to control; parameters: scale not given: the % may be the effect or the level left
Method in brief: (§7)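 PSII water→silicomolybdate measured in the uncoupled electron flow mixture without MV, plus 200 μM SiMo and 10 μM DCMU. Run at 20 °C with a chloroplast-only blank. Activity given as % of control; average of three replicates.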

Spinacia oleracea [10] = experiment: Effect on uncoupled photosystem 2 in spinach chloroplast assessed as inhibition of electron transport rate of water to sodium silicomolybdate at 50 uM relative to control; parameters: scale not given: the % may be the effect or the level left; method in brief: as §7
Spinacia oleracea [11] = experiment: Effect on uncoupled photosystem 1 in spinach chloroplast assessed as inhibition of electron transport rate of 2,6-dichlorophenol indophenol to methyl viologen at 100 uM relative to control; parameters: scale not given: the % may be the effect or the level left; method in brief: as §3
Spinacia oleracea [12] = experiment: Effect on ATP synthesis in spinach leaves chloroplast assessed as blockade of phosphorylating electron transport at 300 uM; assay type: functional
Method in brief: (§8)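 Photophosphorylating noncyclic electron transport run as the basal assay (chloroplasts 20 μg Chl/mL, 1 min light, MV acceptor) with 1 mM ADP and 3 mM Pi added. Temperature 20 °C with a chloroplast-only blank. Activity expressed as % of control.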

Spinacia oleracea [13] = experiment: Inhibition of light activated thylakoid membrane bound Mg+ATPase activity in spinach leaves at 100 uM relative to control; settings: values are per cent of control; method in brief: as §5
Spinacia oleracea [14] = experiment: Residual light activated thylakoid membrane bound Mg+ATPase activity in spinach leaves at 300 uM relative to control
Spinacia oleracea [15] = experiment: Effect on uncoupled photosystem 2 in spinach chloroplast assessed as inhibition of electron transport rate of water to sodium silicomolybdate at 200 uM relative to control; parameters: scale not given: the % may be the effect or the level left; method in brief: as §7
Spinacia oleracea [16] = experiment: Effect on ATP synthesis in spinach leaves chloroplast assessed as blockade of phosphorylating electron transport at 50 uM; assay type: functional; method in brief: as §8
Spinacia oleracea [17] = experiment: Effect on photosystem 2 interaction site in spinach thylakoid membrane assessed as chlorophil-a fluorescence parameter at 150 uM; assay type: cell membranes
Method in brief: (§9)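 Freshly lysed spinach chloroplasts (20 μg Chl mL⁻¹) in the basal noncyclic electron transport medium were incubated with the compound for 5 min in the dark at room temperature. Rapid polyphasic Chl a fluorescence of PSII was then recorded at room temperature using a 2 s saturating pulse (2500 μmol […] s⁻¹, 650 nm LEDs). F0, Fm, Fv/Fm and area were read.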

Spinacia oleracea [18] = experiment: Effect on ATP synthesis in spinach leaves chloroplast assessed as blockade of uncoupled electron transport at 300 uM; assay type: functional; method in brief: as §4
Spinacia oleracea [19] = experiment: Effect on photosystem 2 interaction site in spinach thylakoid membrane assessed as chlorophil-a fluorescence parameter at 600 uM; assay type: cell membranes; method in brief: as §9
Spinacia oleracea [20] = experiment: Effect on uncoupled photosystem 2 in spinach chloroplast assessed as inhibition of electron transport rate of water to 2,6-dicholorophenol indophenol at 200 uM relative to control; parameters: scale not given: the % may be the effect or the level left; method in brief: as §1
Spinacia oleracea [21] = experiment: Effect on uncoupled photosystem 1 in spinach chloroplast assessed as inhibition of electron transport rate of 2,6-dichlorophenol indophenol to methyl viologen at 300 uM relative to control; parameters: scale not given: the % may be the effect or the level left; method in brief: as §3
Spinacia oleracea [22] = experiment: Inhibition of light activated thylakoid membrane bound Mg+ATPase activity in spinach leaves at 200 uM relative to control; settings: values are per cent of control; method in brief: as §5
Spinacia oleracea [23] = experiment: Effect on uncoupled photosystem 2 in spinach chloroplast assessed as inhibition of electron transport rate of water to 2,6-dicholorophenol indophenol at 50 uM relative to control; parameters: scale not given: the % may be the effect or the level left; method in brief: as §1
Spinacia oleracea [24] = experiment: Effect on uncoupled photosystem 1 in spinach chloroplast assessed as inhibition of electron transport rate of 2,6-dichlorophenol indophenol to methyl viologen at 200 uM relative to control; parameters: scale not given: the % may be the effect or the level left; method in brief: as §3
Spinacia oleracea [25] = experiment: Effect on uncoupled photosystem 2 in spinach chloroplast assessed as inhibition of electron transport rate of water to sodium silicomolybdate at 100 uM relative to control; parameters: scale not given: the % may be the effect or the level left; method in brief: as §7
Spinacia oleracea [26] = experiment: Effect on photosystem 2 interaction site in spinach thylakoid membrane assessed as chlorophil-a fluorescence parameter at 300 uM; assay type: cell membranes; method in brief: as §9
Spinacia oleracea [27] = experiment: Effect on uncoupled photosystem 2 in spinach chloroplast assessed as inhibition of electron transport rate of water to 2,6-dicholorophenol indophenol at 100 uM relative to control; parameters: scale not given: the % may be the effect or the level left; method in brief: as §1
Spinacia oleracea [28] = experiment: Effect on uncoupled photosystem 1 in spinach chloroplast assessed as inhibition of electron transport rate of tetramethyl-p-benzohydroquinone to methyl viologen at 200 uM relative to control; parameters: scale not given: the % may be the effect or the level left; method in brief: as §2
[29] = (§10) Inhibition of photosynthetic phosphorylation from water to methyl viologen in spinach leaves chloroplast; assay type: functional, Spinacia oleracea; settings: read-out: I50
Method in brief: (§11)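 Isolated spinach chloroplasts (20 μg Chl/mL) osmotically ruptured in 100 mM sorbitol, 10 mM KCl, 5 mM MgCl₂, 0.001 M Na⁺-tricine, with 1 mM ADP, 3 mM Pi and 0.05 mM MV. ATP formed was calculated from light-driven alkalization, back-titrated with HCl. I50 read from concentration-response plots; average of three replicates.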

Spinacia oleracea [30] = experiment: Effect on ATP synthesis in spinach leaves chloroplast assessed as blockade of basal electron transport at 300 uM; assay type: functional; method in brief: as §6
Spinacia oleracea [31] = experiment: as §10; assay type: functional; method in brief: as §11
Spinacia oleracea [32] = experiment: Effect on photosystem 2 interaction site in spinach thylakoid membrane assessed as chlorophil-a fluorescence parameter at 10 uM; assay type: cell membranes

SMILES: CC(=O)O[C@H]1CC[C@](C)(O)[C@]23OC(C)(C)[C@H]([C@H](OC(=O)/C=C/c4ccccc4)[C@H](OC(=O)c4ccccc4)[C@]12C)[C@H]3O
- Activity (Spinacia oleracea [1]): 64%
- Activity (Spinacia oleracea [2]): 131%
- Activity (Spinacia oleracea [3]): 106%
- Activity (Spinacia oleracea [4]): 115%
- inhibition (Spinacia oleracea [5]): 26%
- inhibition (Spinacia oleracea [6]): 13%
- inhibition (Spinacia oleracea [7]): 83%
- Activity (Spinacia oleracea [8]): 129%
- Activity (Spinacia oleracea [9]): 11%
- Activity (Spinacia oleracea [10]): 32%
- Activity (Spinacia oleracea [11]): 100%
- inhibition (Spinacia oleracea [12]): 68%
- residual activity (Spinacia oleracea [13]): 91%
- residual activity (Spinacia oleracea [14]): 87%
- Activity (Spinacia oleracea [15]): 21%
- inhibition (Spinacia oleracea [16]): 79%
- Flu intensity (Spinacia oleracea [17]): 1220
- inhibition (Spinacia oleracea [18]): 52%
- Flu intensity (Spinacia oleracea [19]): 875
- Activity (Spinacia oleracea [20]): 71%
- Activity (Spinacia oleracea [21]): 100%
- residual activity (Spinacia oleracea [22]): 89%
- Activity (Spinacia oleracea [23]): 93%
- Activity (Spinacia oleracea [24]): 100%
- Activity (Spinacia oleracea [25]): 32%
- Flu intensity (Spinacia oleracea [26]): 1260
- Activity (Spinacia oleracea [27]): 80%
- Activity (Spinacia oleracea [28]): 120%
- IC50 [29]: 25 µM
- inhibition (Spinacia oleracea [30]): 32%

SMILES: CC(=O)O[C@H]1CC[C@](C)(O)[C@]23OC(C)(C)[C@H]([C@H](OC(=O)/C=C/c4ccccc4)[C@H](OC(=O)c4ccccc4)[C@]12C)[C@H]3OC(C)=O
- Activity (Spinacia oleracea [31]): inactive

SMILES: CC(=O)O[C@H]1CC[C@@H](C)[C@]23OC(C)(C)[C@H]([C@H](OC(=O)/C=C/c4ccccc4)[C@H](OC(=O)c4ccccc4)[C@]12C)[C@H]3O
- IC50 [29]: 44 µM

SMILES: CN(C)C(=O)Nc1ccc(Cl)c(Cl)c1
- Flu intensity (Spinacia oleracea [32]): 1200

From ChEMBL document CHEMBL1155840, “Sesquiterpenes from Celastrus vulcanicola as photosynthetic inhibitors” (J Nat Prod, 2008)
